# Measured values as given in ChEMBL document CHEMBL5113395, “Azetidin-2-one-based small molecules as dual hHDAC6/HDAC8 inhibitors: Investigation of their mechanism of action and impact of dual inhibition profile on cell viability” (Eur J Med Chem, 2022).
# The source made the active and inactive calls. The calls are words filed in the database; no cut-off is given here.
# Tests used:
# [1] = Cardiotoxicity in Langendorff-perfused Wistar rat heart assessed as effect on RR time at 1 uM by ECG analysis (reference value: 239.5+/-9.2 milliseconds); assay type: toxicity, tissue-based
# [2] = Cardiotoxicity in Langendorff-perfused Wistar rat heart assessed as effect on QTc interval time at 0.01 uM by ECG analysis (reference value: 66.4+/-1.3 milliseconds); assay type: toxicity, tissue-based
# [3] = Metabolic stability in rat liver microsome assessed as apparent decay constant at 5 uM in presence of NADPH incubated up to 60 mins by HPLC analysis; assay type: ADME; details: liver microsomes
# Outline: (§1)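 Compound (in MeCN) at 5 μM incubated at 37 °C in 100 mM phosphate buffer pH 7.4 with 0.5 mg/mL liver microsomal protein (rat, mouse or human). CYP reactions started with NADPH-generating system (2 mM NADPH, glucose-6-phosphate, G6P dehydrogenase, MgCl2). Stopped with MeCN at intervals over 0–60 min. Remaining parent quantified by HPLC-UV at 254 nm. Ln % recovery vs time fitted to first-order decay. Triplicate incubations.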
# [4] = Cardiotoxicity in Langendorff-perfused Wistar rat heart assessed as effect on RR time at 0.1 uM by ECG analysis (reference value: 239.5+/-9.2 milliseconds); assay type: toxicity, tissue-based
# [5] = Chemical stability of compound in PBS at pH 7.4 incubated for 24 hrs under UV 254 nm stress condition by HPLC/UV/DAD analysis; assay type: physicochemical; details: read-out: Stability
# Danio rerio [6] = assay: In vivo inhibition of HDAC8 in zebrafish AB embryos assessed as increase in acetylation level of alpha-tubulin at 20 to 75 uM measured after 24 hrs by Western blot analysis; assay type: functional, organism-based; details: dose 20-75 µM
# [7] = Cardiotoxicity in Langendorff-perfused Wistar rat heart assessed as effect on QTc interval time at 1 uM by ECG analysis (reference value: 66.4+/-1.3 milliseconds); assay type: toxicity, tissue-based
# [8] = Metabolic stability in mouse liver microsome assessed as intrinsic clearance at 5 uM measured per mg protein in presence of NADPH incubated up to 60 mins by HPLC analysis; assay type: ADME; details: microsomes, 1 h; outline: as §1
# [9] = Octanol-water partition coefficient, log P of the compound by HPLC analysis; assay type: physicochemical
# Outline: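 Stock of 0.005 M in MeOH, diluted serially in MeOH to build a calibration curve. Compound partitioned between water and n-octanol. LogP taken from the n-octanol/water phase ratio against the calibration curve, quantified by the RP-18 HPLC method at 254 nm.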
# [10] = Cardiotoxicity in Langendorff-perfused Wistar rat heart assessed as effect on QT interval time at 1 uM by ECG analysis (reference value: 66.1+/-1.1 milliseconds); assay type: toxicity, tissue-based
# [11] = Cardiotoxicity in Langendorff-perfused Wistar rat heart assessed as effect on HR at 1 uM by ECG analysis (reference value: 252.3 +/-10.1 bpm); assay type: toxicity, tissue-based
# [12] = Cardiotoxicity in Langendorff-perfused Wistar rat heart assessed as effect on QRS interval time at 1 uM by ECG analysis (reference value: 13.3+/-0.6 milliseconds); assay type: toxicity, tissue-based
# [13] = Cardiotoxicity in Langendorff-perfused Wistar rat heart assessed as effect on PQ interval time at 10 uM by ECG analysis (reference value: 45.4+/-3.9 milliseconds); assay type: toxicity, tissue-based
# [14] = Cardiotoxicity in Langendorff-perfused Wistar rat heart assessed as effect on QTc interval time at 0.1 uM by ECG analysis (reference value: 66.4+/-1.3 milliseconds); assay type: toxicity, tissue-based
# [15] = Cardiotoxicity in Langendorff-perfused Wistar rat heart assessed as effect on QTc interval time at 10 uM by ECG analysis (reference value: 66.4+/-1.3 milliseconds); assay type: toxicity, tissue-based
# Danio rerio [16] = assay: In vivo inhibition of HDAC6 in zebrafish AB embryos assessed as increase in acetylation level of alpha-tubulin at 25 to 75 uM measured after 24 hrs by Western blot analysis; details: dose 25-75 µM
# [17] = Cardiotoxicity in Langendorff-perfused Wistar rat heart assessed as effect on QT interval time at 10 uM by ECG analysis (reference value: 66.1+/-1.1 milliseconds); assay type: toxicity, tissue-based
# B cell = assay: Cytotoxicity against patient derived human B cells; assay type: toxicity, cell-based
# [18] = Cardiotoxicity in Langendorff-perfused Wistar rat heart assessed as effect on QT interval time at 0.01 uM by ECG analysis (reference value: 66.1+/-1.1 milliseconds); assay type: toxicity, tissue-based
# [19] = Metabolic stability in mouse liver microsome assessed as apparent decay constant at 5 uM in presence of NADPH incubated up to 60 mins by HPLC analysis; assay type: ADME; details: liver microsomes
# Outline: (§2)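 Compound in MeCN was incubated at 5 µM and 37 °C in 100 mM phosphate buffer pH 7.4 with 0.5 mg/mL human or mouse liver microsomal protein. Reactions were started with an NADPH-regenerating system (2 mM NADPH, glucose-6-phosphate, G6PDH, MgCl2) and stopped with MeCN over 0–60 min. Remaining compound was measured by HPLC-UV at 254 nm, in triplicate, with first-order decay fitting.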
# [20] = Metabolic stability in rat liver microsome assessed as intrinsic clearance at 5 uM measured per mg protein in presence of NADPH incubated up to 60 mins by HPLC analysis; assay type: ADME; details: microsomes, 1 h; outline: as §1
# [21] = Metabolic stability in human liver microsome assessed as apparent decay constant at 5 uM in presence of NADPH incubated up to 60 mins by HPLC analysis; assay type: ADME; details: microsomes, 1 h; outline: as §2
# [22] = Cardiotoxicity in Langendorff-perfused Wistar rat heart assessed as effect on HR at 10 uM by ECG analysis (reference value: 252.3 +/-10.1 bpm); assay type: toxicity, tissue-based
# [23] = Cardiotoxicity in Langendorff-perfused Wistar rat heart assessed as effect on RR time at 0.01 uM by ECG analysis (reference value: 239.5+/-9.2 milliseconds); assay type: toxicity, tissue-based
# [24] = Toxicity in zebrafish AB embryos at 25 to 75 uM measured after 24 hrs; details: Danio rerio, in vivo
# [25] = Cardiotoxicity in Langendorff-perfused Wistar rat heart assessed as effect on HR at 0.01 uM by ECG analysis (reference value: 252.3 +/-10.1 bpm); assay type: toxicity, tissue-based
# [26] = Solubility of compound in PBS at pH 7.4 measured after 24 hrs by HPLC/UV/DAD analysis; assay type: physicochemical
# Outline: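 10 mM DMSO stock diluted to 250 μM (2.5% DMSO) in 50 mM aqueous PBS pH 7.4. Standard prepared in MeCN/water 60:40. Sealed and shaken 24 h at 25 °C, PTFE-filtered and diluted 1:2 in buffer. Quantified by HPLC/UV/DAD at 254 nm against the 250 μM standard. Triplicate, averaged.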
# [27] = Cardiotoxicity in Langendorff-perfused Wistar rat heart assessed as effect on PQ interval time at 0.1 uM by ECG analysis (reference value: 45.4+/-3.9 milliseconds); assay type: toxicity, tissue-based
# [28] = Cardiotoxicity in Langendorff-perfused Wistar rat heart assessed as effect on QT interval time at 0.1 uM by ECG analysis (reference value: 66.1+/-1.1 milliseconds); assay type: toxicity, tissue-based
SMILES,"k el at 1 h, 5 µM [3] [s⁻¹]",remaining at 24 h [5] [%],Activity (Danio rerio [6]),CLH [8] [µL/min],logP [9],Activity (Danio rerio [16]),"k el at 1 h, 5 µM [19] [s⁻¹]",CLH [20] [µL/min],K [21] [min⁻¹],Activity [24],solubility at 24 h [26] [µM],further results
O=C(NO)c1ccc(CNC(=O)N2CCC(N3CC(c4ccccc4)(c4ccccc4)C3=O)CC2)cc1,0.000118,100,Active,33.63,2.78,Active,0.000173,7.39,0.0362,Non-Toxic,10,Time [1]: 237.2 ms; Time [2]: 66.9 ms; Time [4]: 233.1 ms; Time [7]: 68.9 ms; Time [10]: 68.1 ms; Activity [11]: 252 bpm; Time [12]: 13.9 ms; Time [13]: 47.5 ms; Time [14]: 68.2 ms; Time [15]: 68.6 ms; Time [17]: 68.5 ms; Activity (B cell): Non-Toxic; Time [18]: 66.7 ms; Activity [22]: 248.4 bpm; Time [23]: 239.8 ms; Activity [25]: 251.2 bpm; Time [27]: 44.9 ms; Time [28]: 66.1 ms
O=C(NO)c1ccc(CNC(=O)N2CCC(N3C(=O)[C@H](c4ccccc4)[C@H]3c3ccccc3)CC2)cc1 (racemic),0.000135,100,Active,35.38,2.75,Active,0.000182,8.43,0.0129,Non-Toxic,70,
